Screens from PubChem BioAssay.
A selection: hits, their analogues and other compounds. The true share with any hit is near 3.7%.
KCNK3 block: human KCNK3 channel inhibition, primary screen. CHO-KCNK3 thallium flux, FluxOR fluorescence; stronger effect = lower value. B-score at 10 µM. actives 0.84% (n = 340,000). AID 602410;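 active means B-score under library mean minus 4 SD, starting fluorescence ratio at most library mean plus 5 SD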;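 further: more negative B-score means stronger inhibition of thallium flux through KCNK3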
KCNQ1 inh: human KCNQ1 channel inhibition; actives 1.3% (n = 310,000); B-score at 10 µM; CHO-K1 KCNQ1, FluxOR thallium flux fluorescence; stronger effect = higher value; P51787;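 active means compounds whose thallium flux B-score, printed positive for inhibition, exceeds three library SD while starting fluorescence stays within three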;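 further: channel opened by potassium depolarization with thallium stimulus after 20 min compound exposure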
KCNQ1 pot: potentiates or activates the human KCNQ1 potassium channel; CHO-K1 KCNQ1, thallium flux FluxOR fluorescence; stronger effect = higher value; AID 2648; B-score at 10 µM; actives 0.35% (n = 310,000); P51787;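 active means fluorescence ratio B-score, a plate-corrected score, at least three library SD, with initial intensity B-score within 5 SD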
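Assay system: CHO-K1 cells stably expressing KCNQ1; Medium: assay buffer with matched DMSO; Also added: K+/Tl+ depolarizing stimulus; Dosing: single dose; Timing: dye 90 min, compound 20 min, room temperature; Measured by: kinetic FluxOR thallium fluorescence, 10-s 1-Hz baseline, 110-s post-stimulus read; Read-out: peak-minus-minimum fluorescence over initial fluorescence, negative-control normalized, B-scored.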
KCNK9 block: human KCNK9 channel inhibition | HEK293 KCNK9, FluxOR thallium flux fluorescence; stronger effect = lower value | B-score at 10 µM | actives 1.2% (n = 310,000);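 active means ratio B-score over 3 SD below the library mean, with starting fluorescence within 5 SD of its mean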;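 further: negative B-score means less thallium flux so channel inhibition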
Kir21 block: inhibitors of mouse Kir2.1 inward-rectifier potassium channel; P35561; HEK293-Kir2.1, FluxOR thallium flux fluorescence; stronger effect = lower value; B-score at 10 µM; actives 0.85% (n = 310,000);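 active means fluorescence ratio B-score at or below minus 3 SD of library scores, with starting-brightness B-score within 2 SD, cut at about -4.2 in these data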;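 further: channel flux triggered by added potassium and thallium sulfate stimulus; B-score of peak minus minimum fluorescence over baseline after thallium stimulus; more negative B-score means stronger Kir2.1 block with less thallium influx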
hERG protect: hERG (human) protection from proarrhythmic block | Q12809 | CHO-hERG, FluxOR thallium flux, dofetilide IC70 present | activation (rescue from dofetilide block), less the hit threshold, % at 10 µM | actives 0.51% (n = 310,000);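 active means activation above the mean of controls blocked by dofetilide plus 5 SD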;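 further: thallium influx through hERG after potassium depolarization seen as dye fluorescence rise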
KCNQ1 inh valid: confirmation of human KCNQ1 potassium channel inhibitors; inhibition, % at 10 µM; KCNQ1 cell line, FluxOR thallium flux fluorescence; shares compounds with KCNQ1 inh; actives 93% (n = 1,600);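 active means primary screen active, with duplicate mean exceeding buffer control mean plus 3 SD of buffer wells, cut at about 28% in these data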;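 further: 0% = buffer control ratio and 100% = XE991 inhibitor control ratio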
CHO Tl flux: activity in parental CHO cells lacking KCNQ1. actives 21% (n = 1,600). parental CHO-K1, FluxOR thallium flux fluorescence ratio; stronger effect = lower value; zero means no signal rise above baseline. AID 588366. shares compounds with KCNQ1 inh. fluorescence ratio (Tl flux) at 10 µM;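 active means mean of duplicate thallium-flux fluorescence ratios in parental host cells more than 5 SD below the buffer control mean, cut at about 0.38 in these data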;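 further: ratio is peak minus minimum fluorescence divided by baseline fluorescence; actives read low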
KCNQ1 ephys val: human KCNQ1 inhibition validated by electrophysiology; shares compounds with KCNQ1 inh; KCNQ1-CHO cells, automated patch clamp current; actives 20% (n = 490); calls only at 10 µM; AID 624120;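 active means KCNQ1 current drop exceeding 3 SD of negative control wells, seen in both duplicate runs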;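 further: steady state current during a 2 s step from -80 to +40 mV; negative values mean current inhibition and positive values mean potentiation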
KCNQ2 inh: KCNQ1 inhibitor that also blocks rat KCNQ2 channel. actives 71% (n = 1,600). AID 651746. KCNQ2 cells, FluxOR thallium flux fluorescence. inhibition, % at 10 µM. shares compounds with KCNQ1 inh;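 active means mean percent inhibition of the KCNQ2 thallium signal more than 5 SD above the buffer-only control wells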;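 further: KCNQ2 expressed in CHO cells; 0% = buffer control wells and 100% = XE-991 inhibitor control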
KCNQ1-KCNE1 inh: human KCNQ1/KCNE1 inhibition in KCNQ1 specificity screen. shares compounds with KCNQ1 inh. KCNQ1/KCNE1 cells, FluxOR thallium flux fluorescence. inhibition, % at 10 µM. actives 77% (n = 1,600);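 active means mean percent inhibition of duplicate wells above the buffer-only control mean plus 3 SD of those controls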;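 further: 0% = buffer only wells and 100% = XE-991 inhibitor control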
Target sequence (P51787 whole entry, looked up): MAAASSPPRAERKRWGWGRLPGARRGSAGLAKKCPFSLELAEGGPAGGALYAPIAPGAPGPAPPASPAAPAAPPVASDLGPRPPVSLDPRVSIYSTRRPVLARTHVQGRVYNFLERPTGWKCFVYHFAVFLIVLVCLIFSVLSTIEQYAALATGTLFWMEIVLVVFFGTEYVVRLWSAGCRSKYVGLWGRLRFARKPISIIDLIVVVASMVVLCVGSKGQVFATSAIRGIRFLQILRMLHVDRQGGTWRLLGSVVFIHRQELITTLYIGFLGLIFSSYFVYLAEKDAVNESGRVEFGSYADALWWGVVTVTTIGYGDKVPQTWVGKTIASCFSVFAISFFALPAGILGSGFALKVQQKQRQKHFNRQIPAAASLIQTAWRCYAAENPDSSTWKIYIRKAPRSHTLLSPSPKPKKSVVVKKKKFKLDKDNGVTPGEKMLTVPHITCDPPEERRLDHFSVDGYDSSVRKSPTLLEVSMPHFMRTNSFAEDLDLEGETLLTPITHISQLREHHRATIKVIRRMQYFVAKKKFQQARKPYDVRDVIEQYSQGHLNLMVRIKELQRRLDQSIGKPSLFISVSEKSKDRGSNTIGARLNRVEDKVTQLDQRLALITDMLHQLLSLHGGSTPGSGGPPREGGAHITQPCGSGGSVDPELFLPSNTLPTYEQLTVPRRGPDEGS
KCNK9 inh conf: confirmation of human KCNK9 potassium channel inhibitors; inhibition, % at 10 µM; AID 492992; actives 43% (n = 4,900); shares compounds with KCNK9 block; HEK293 KCNK9 cells, FluxOR thallium flux fluorescence;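 active means thallium signal inhibited by more than 5 SD of the compound-free buffer control wells, on both duplicate plates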;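 further: 0% = assay buffer control wells without compound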
Kir21 sel: tests whether KCNK9 modulators also affect mouse Kir2.1. shares compounds with KCNK9 block. Kir2.1 cells, FluxOR thallium flux fluorescence. inhibition, % at 10 µM. actives 4% (n = 4,900);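 active means thallium signal drop more than 5 SD beyond the mean of the no-compound control wells, seen in both duplicate plates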;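 further: signal is fluorescence rise after thallium addition divided by baseline fluorescence; plate controls were assay buffer only for no effect and full block by chlorpromazine control for full effect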
KCNK9 uninduced: second counter-screen for KCNK9 modulators: effect in non-induced cells; shares compounds with KCNK9 block; non-induced KCNK9-HEK293, FluxOR thallium flux; inhibition, % at 10 µM; actives 40% (n = 4,900); AID 492997;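 active means thallium signal drop beyond 5 SD of the untreated control mean, on both duplicate plates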;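 further: plate controls were buffer only IC0 wells for no effect and SID17386958 at its maximal inhibitory level for full effect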
KCNK3 confirm: human KCNK3 channel inhibition, confirmation assay. actives 99% (n = 2,400). ratio percent of control, % at 10 µM. CHO-KCNK3 thallium flux, FluxOR fluorescence; 0% buffer, 100% carvedilol maximal block. shares compounds with KCNK3 block. AID 651638;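 active means ratio percent of control, averaged over triplicates, above buffer control mean plus 5 SD, cut at about 64% in these data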;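 further: ratio is the fluorescence rise from min to max over baseline after thallium stimulus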
KCNK3 uninduced: counter-screen for KCNK3 inhibitors: effect in non-induced cells; actives 40% (n = 2,400); non-induced KCNK3 parental cells, FluxOR thallium flux; stronger effect = lower value; thallium flux ratio (lower = more inhibition) at 10 µM; shares compounds with KCNK3 block;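 active means thallium flux ratio, averaged over three wells, more than 5 SD below the buffer control mean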;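 further: host cells are CHO cells without KCNK3 induction; ratio is peak minus trough fluorescence over baseline then normalized to buffer controls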
* marks the source's active call; other numbers are inactive results; i = inactive; x = no result given; + = active, no number.

SMILES	KCNK3 block	KCNQ1 inh	KCNQ1 pot	KCNK9 block	Kir21 block	hERG protect	KCNQ1 inh valid	CHO Tl flux	KCNQ2 inh	KCNQ1-KCNE1 inh	KCNK3 confirm	KCNK3 uninduced	others
CCOC(=O)C1CCN(c2c(C(=O)c3ccccc3)cnc3ccc(CC)cc23)CC1	-12*	7*	i	-11*	1.1	-7	134*	0.4	128%*	192%*	110*	i	KCNK9 inh conf=28%*;Kir21 sel=i;KCNK9 uninduced=34%*
Cc1ccc(OCCNC(=O)c2ccc3ccccc3n2)cc1	i	i	i	i	2.2	-12	x	x	x	x	x	x	KCNK9 inh conf=i;Kir21 sel=i;KCNK9 uninduced=i
COc1ccc(-c2csc3ncnc(N4CCN(c5ccccc5)CC4)c23)cc1	i	15*	i	-6.7*	0.13	-13	134*	0.37*	132%*	+	106*	0.13*
O=C(Nc1ccncc1)c1ccc(Cl)c(S(=O)(=O)N2CCc3ccccc32)c1	-10*	10*	i	i	-0.83	-28	134*	0.29*	94%*	134%*	136*	0.16*
Clc1ccccc1CSc1cc2c(nn1)-c1ccccc1CC2	i	9*	i	-11*	0	-15	82*	0.4	97%*	128%*	x	x	KCNK9 inh conf=46%*;Kir21 sel=i;KCNK9 uninduced=43%*
O=C(CCCOc1ccc(Cl)cc1Cl)N1CCCc2ccccc21	-11*	8*	i	i	-1.8	-11	112*	0.41	92%*	167%*	122*	0.14*	KCNQ1 ephys val=i;KCNK9 inh conf=i;Kir21 sel=i;KCNK9 uninduced=33%*
Cc1ccccc1OCC(O)Cn1c(=N)n(Cc2ccccc2)c2ccccc21 (centres undefined)	-12*	12*	i	i	-12*	-26	130*	0.41	99%*	i	125*	i	KCNQ1 ephys val=i
Cc1ccc(N/C(N)=N/c2nc(C)cc(N3CCCCC3)n2)c(C)c1	-12*	10*	i	i	-2.9	-23	91*	0.41	90%*	51%*	116*	i	KCNQ1 ephys val=+
O=c1c2c(nc3n1CCCCC3)-c1ccccc1CC21CCCCC1	i	7*	i	i	-1.1	-6	104*	0.48	106%*	88%*	x	x	KCNQ1 ephys val=i
COc1ccccc1OCCOCCOc1ccc(C)cc1Br	i	i	i	i	-1.3	-5	x	x	x	x	x	x	KCNK9 inh conf=i;Kir21 sel=i;KCNK9 uninduced=i
CCc1nc(N2CCN(Cc3ccc4c(c3)OCO4)CC2)c2oc3ccccc3c2n1	-9*	9*	i	i	-0.69	-17	128*	0.41	105%*	179%*	109*	0.14*	KCNQ1 ephys val=i
O=S(=O)(Oc1ccc(C(=S)N2CCOCC2)cc1)c1ccc(Cl)cc1	i	8*	i	i	0.58	-4	85*	0.46	i	65%*	x	x
CN1CCN(c2nnc(-c3ccccc3)c(-c3ccccc3)n2)CC1	i	i	i	i	-0.32	-8	x	x	x	x	x	x
Cc1ccc(S(=O)(=O)N2CCN(C(=O)CN3CCN(c4ccc(O)cc4)CC3)CC2)cc1	i	x	x	x	x	x	x	x	x	x	x	x
CN(C(=O)COC(=O)c1nc(Cl)c(Cl)c(Cl)c1Cl)C1CCS(=O)(=O)C1 (centres undefined)	i	i	i	i	-1.5	-31	x	x	x	x	x	x
O=C(c1ccco1)N1CCN(S(=O)(=O)c2ccc(S(=O)(=O)NC3CCCCC3)cc2)CC1	i	i	i	i	0.96	-7	x	x	x	x	x	x
Nc1ncnc2c1ncn2[C@@H]1O[C@H](CNCc2ccc(-c3cc(C(F)(F)F)ccc3Cl)o2)[C@@H](O)[C@H]1O	i	x	x	x	x	x	x	x	x	x	x	x
NC(=O)c1ccccc1OCC(=O)N1CCC(Cc2ccccc2)CC1	i	x	x	x	x	x	x	x	x	x	x	x
Cc1ccc(C(=O)N2CCC(C(=O)c3c(C)cc(C)cc3C)CC2)cc1	i	i	i	i	-1.4	-8	x	x	x	x	x	x
Cc1ccc(Oc2ccc(OCC(=O)NC3CCS(=O)(=O)C3)cc2)cc1 (centres undefined)	i	i	i	i	2	-5	x	x	x	x	x	x
CC(=O)Nc1ccc(NC(=O)CN2CCN(c3cccc(C(F)(F)F)c3)CC2)cc1	i	i	i	i	-0.5	-8	x	x	x	x	x	x
Cc1ccc(Nc2nc(NCCO)c3ccccc3n2)cc1C	-12*	7*	i	i	-6.9*	-20	102*	0.39	66%*	84%*	128*	i	KCNQ1 ephys val=i
O=C(CCSc1nc(-c2ccco2)cc(C(F)(F)F)n1)N1CCN(c2ccccn2)CC1	i	i	i	i	1.5	-8	x	x	x	x	x	x
Cc1cc(C)c(S(=O)(=O)c2ccccc2C)c(SCC(C)C)n1	i	9*	i	-14*	-0.12	-11	115*	0.42	112%*	95%*	x	x	KCNQ1 ephys val=i;KCNK9 inh conf=50%*;Kir21 sel=i;KCNK9 uninduced=42%*
Cc1cc(N2CCN(c3nc(-c4ccccc4)cs3)CC2)c2ccccc2n1	-14*	7*	i	i	-2.1	-20	130*	0.41	107%*	195%*	136*	0.13*	KCNQ1 ephys val=i
